# GASC1 inh: inhibitors of GASC-1 (KDM4C) histone demethylase, primary screen, biochemical, single concentration HTS; AID 720574, 2013; inhibition, % at 12.5 µM; GST-KDM4C 2-372, H3K9me3 peptide, LANCE TR-FRET; hit rate 0.15% among 96,000;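 active = mean replicate inhibition above about 25%, with at least 55% of replicates also reaching it, limit read from the data, passing the limit was not always enough; inconclusive = only one of those two conditions met; inactive = neither condition met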
# Target sequence (Q9H3R0 2-372 limits assumed): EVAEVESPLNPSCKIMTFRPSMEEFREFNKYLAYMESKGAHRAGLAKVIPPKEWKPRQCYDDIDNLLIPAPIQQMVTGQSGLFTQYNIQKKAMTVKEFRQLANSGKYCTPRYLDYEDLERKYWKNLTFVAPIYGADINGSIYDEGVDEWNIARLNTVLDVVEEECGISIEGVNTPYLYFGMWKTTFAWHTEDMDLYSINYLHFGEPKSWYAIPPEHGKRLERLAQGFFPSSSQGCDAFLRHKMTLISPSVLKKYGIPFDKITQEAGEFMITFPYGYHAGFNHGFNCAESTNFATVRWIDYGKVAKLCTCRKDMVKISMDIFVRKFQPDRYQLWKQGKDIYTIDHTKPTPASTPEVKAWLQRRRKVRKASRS
#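 Material: GST-tagged GASC-1 (JMJD2C) catalytic fragment, aa 2-372. Input: enzyme final amount 10 nM. Medium: HEPES buffer, pH 7.5, plus ascorbate. Reagent: H3K9me3 peptide substrate, Fe(II), 2-oxoglutarate. Doses: single dose. Times: reaction 30 min RT, detection step 1 h RT. Measured by: LANCE TR-FRET. Evaluation: Fall in 671/618 emission ratio as inhibition.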
# T cruzi growth: T. cruzi intracellular proliferation inhibitors, primary screen, cell-based, beta-gal Tulahuen parasites, NIH3T3 host, luminescence | T. cruzi beta-gal in NIH3T3, GalScreen luminescence, 90 h | inhibition, % at 8.34 µM | hit rate 5.9% among 77,000 | AID 624255, 2012;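 active = mean inhibition above about 93%, with at least 55% of replicates each passing it, limit read from the data, passing the limit was not always enough; inconclusive = only one of those two conditions holds; inactive = neither condition holds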
# IDH1 mut inh: inhibitors of IDH1 R132H reductase, primary screen, biochemical, plate reader, single point; inhibition, % at 10 µM; diaphorase/resazurin fluorescence, 60 min; Isocitrate dehydrogenase [NADP] cytoplasmic (Homo sapiens), O75874; hit rate 0.18% among 70,000; in the data active = inhibition above about 34%; inconclusive = no clear call, values can overlap the other calls; inactive = below about 11%;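 note: 0% = DMSO and 100% = no enzyme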
# * hit, by the source's call; u = inconclusive; x = no result given; ! = not active in a repeat. This excerpt belongs to a sample that is enriched for hits.
SMILES,GASC1 inh,T cruzi growth,IDH1 mut inh
CC(=O)N1CC(=O)N2[C@H](CO)[C@@H](c3ccc(-c4ccncc4)cc3)[C@@H]2C1,-2,x,x
CCCC#Cc1ccc2c(c1)O[C@@H](CN(C)C(=O)CC1CC1)[C@@H](C)CN([C@@H](C)CO)S2(=O)=O,-1,57,-3
CCCNC(=O)C[C@@H]1C[C@H]2c3cc(N(C)C)ccc3O[C@H]2[C@@H](CO)O1,28*,28,-3
C[C@H](CO)N1C[C@H](C)[C@@H](CN(C)C(=O)Nc2ccccc2F)Oc2cc(-c3ccccc3)ccc2S1(=O)=O,-1,80,x
C/C=C(/C)C(=O)OC(C)(C)C1Cc2cc3ccc(=O)oc3cc2O1 (stereo not given),x,x,0
CN(C)c1ccc2c(c1)[C@@H]1C[C@@H](CC(=O)NCC3CC3)O[C@@H](CO)[C@@H]1O2,32*,54,-12
CCS(=O)(=O)N[C@H]1C=C[C@@H](CC(=O)N2CCCCC2)O[C@H]1CO,x,-22,0
COCC(=O)N(C)C[C@H]1Oc2ncc(C#CC(C)(C)O)cc2C(=O)N([C@@H](C)CO)C[C@H]1C,27*,-37,2
CC(/C=C/C(=O)NO)=C\c1ccccc1OC[C@@H]1[C@H]2C[C@H]3c4[nH]c5ccccc5c4CCN3C[C@@H]2CC[C@@H]1O,x,x,74*
C[C@@H]1CN([C@@H](C)CO)C(=O)Cc2cc(NC(=O)Nc3ccc(F)cc3)ccc2O[C@H]1CN(C)S(C)(=O)=O,1,30,x
C[C@@H]1CCCCO[C@@H](CN(C)C(=O)c2ccccc2)[C@@H](C)CN([C@H](C)CO)C(=O)c2cc(NC(=O)c3ccccc3)ccc2O1,-1,34,1
C[C@H](CO)N1C[C@H](C)[C@@H](CN(C)Cc2ccc(C(=O)O)cc2)Oc2ccc(NC(=O)CCC(F)(F)F)cc2C1=O,1,24,0
CO[C@@H]1CN(C)C(=O)c2cc(NC(C)=O)ccc2OC[C@@H](C)N(CCc2ccccc2)C[C@@H]1C,1,3,0
COc1ccccc1NC(=O)CNC(=O)c1ccc(OC)c(OC)c1,x,x,0
C[C@@H]1CCCCO[C@H](CN(C)C(=O)Nc2ccc(C(F)(F)F)cc2)[C@@H](C)CN([C@H](C)CO)C(=O)c2cc(NC(=O)Nc3ccc4c(c3)OCO4)ccc2O1,x,107*,x
COc1ccccc1NC(=O)N1CCCCN2[C@H](CO)[C@H](c3ccc(-c4cccc(C)c4)cc3)[C@H]2C1,-1,75,x
CCCNC(=O)C[C@@H]1C[C@H]2c3cc(NC(=O)CN(C)C)ccc3O[C@H]2[C@H](CO)O1,40*,16,45*
Cc1ccc(S(=O)(=O)N(C)C[C@@H]2Oc3ncc(-c4ccncc4)cc3C(=O)N([C@@H](C)CO)C[C@H]2C)cc1,39*,99,2
O=C(NCC[C@@H]1CC[C@H](NC(=O)Nc2cc(F)ccc2F)[C@@H](CO)O1)Nc1ccc(F)cc1,-1,x,0
CCC(=O)N(C)C[C@@H]1Oc2cc(C#CC(C)(C)O)ccc2S(=O)(=O)N([C@H](C)CO)C[C@H]1C,-2,-5,-5
C[C@@H]1CN([C@@H](C)CO)S(=O)(=O)c2ccc(C#CC3CCCC3)cc2O[C@H]1CN(C)C(=O)Cc1ccccc1,-1,x,0
COc1ccc(S(=O)(=O)Nc2ccc3c(c2)C(=O)N([C@@H](C)CO)C[C@@H](C)[C@@H](CN(C)S(=O)(=O)c2ccc(F)cc2)OCCCC[C@H](C)O3)cc1,-1,44,x
COCC(=O)N1[C@@H](CO)[C@@H](c2ccccc2)C12CN(C(=O)NC1CCCCC1)C2,-1,x,x
C[C@H](CO)N1C[C@H](C)[C@H](CN(C)C(=O)Nc2ccc(F)cc2)Oc2ncc(Br)cc2C1=O,4,-173,34*!
O=C(CSC1CC(=O)N(c2ccccc2)C1=O)Nc1cccc(Cl)c1 (stereo not given),x,x,0
SMILES,GASC1 inh,T cruzi growth,IDH1 mut inh
C[C@@H]1CN([C@H](C)CO)C(=O)c2cc(C#CC3CCCCC3)cnc2O[C@H]1CN(C)Cc1cncnc1,-1,81,-3
C[C@@H]1CCCCO[C@@H](CN(C)C(=O)Nc2ccc3c(c2)OCO3)[C@@H](C)CN([C@@H](C)CO)C(=O)c2cc(NC(=O)NC3CCCCC3)ccc2O1,3,x,0
C/C=C/C#CC#C[C@@H](O[C@@H]1O[C@H](CO)[C@@H](O)[C@H](O)[C@H]1O)[C@H](O)/C=C/CCCO,x,x,0
C[C@@H]1CCCCO[C@H](CN(C)C(=O)Nc2ccccc2)[C@@H](C)CN([C@H](C)CO)C(=O)c2cc(NS(C)(=O)=O)ccc2O1,7,9,3
C[C@@H]1CN([C@H](C)CO)C(=O)c2cc(NC(=O)Nc3ccccc3)ccc2O[C@@H]1CN(C)Cc1ccc(C(F)(F)F)cc1,-1,29,0
C[C@@H]1CN([C@@H](C)CO)S(=O)(=O)c2ccc(C#CC3CC3)cc2O[C@@H]1CN(C)C(=O)c1cccnc1,-1,17,6
CN(C)C(=O)C[C@@H]1C[C@@H]2c3cc(NC(=O)Nc4ccccc4)ccc3O[C@@H]2[C@@H](CO)O1,32*,-10,73*
CN(C)C(=O)C[C@H]1CC[C@@H]2[C@H](COc3ccc(NC(=O)C4CCCC4)cc3C(=O)N2C)O1,-1,x,x
CN(C)C(=O)C[C@@H]1C[C@H]2c3cc(NC(=O)C4CCC4)ccc3O[C@H]2[C@H](CO)O1,36*,-13,52*
C[C@@H]1CN([C@@H](C)CO)C(=O)c2cccc(NC(=O)Nc3ccc(F)cc3)c2O[C@H]1CN(C)Cc1ccc(C(=O)Nc2ccccc2N)cc1,-1,x,x
COCC(=O)N1CCC2(CC1)CN(C(=O)CN1CCOCC1)[C@@H](CO)c1c2c2ccc(OC)cc2n1C,-1,x,x
C[C@@H]1CN([C@H](C)CO)S(=O)(=O)c2ccc(C#CC3CC3)cc2O[C@H]1CN(C)Cc1cccnc1,-1,x,60*
O=C(CSC1=NCCN1)C1COc2ccccc2O1 (stereo not given),x,x,39*
C[C@H]1CN([C@@H](C)CO)C(=O)c2cccc(NS(=O)(=O)c3ccc(F)cc3)c2O[C@H]1CN(C)Cc1ccccc1,4,41,0
Cc1ccc(S(=O)(=O)N(C)C[C@@H]2OCCCC[C@@H](C)Oc3ccc(NS(=O)(=O)c4cccs4)cc3C(=O)N([C@@H](C)CO)C[C@H]2C)cc1,8,86,u
COCC#Cc1ccc2c(c1)O[C@H](CN(C)Cc1ccccc1F)[C@@H](C)CN([C@H](C)CO)S2(=O)=O,0,-18,0
O=C(Nc1cc(F)ccc1F)N1CCCCN2[C@H](C1)[C@H](c1ccc(C3=CCCCC3)cc1)[C@@H]2CO,0,78,x
C[C@H](CO)N1C[C@H](C)[C@@H](CN(C)S(=O)(=O)c2cn(C)cn2)Oc2ccc(NC(=O)CCC(F)(F)F)cc2CC1=O,26*,-11,10
O=S(=O)(c1cccc2cccnc12)N1CCN(Cc2ccc(OCCO)cc2)CC1,x,x,0
C[C@H](CO)N1C[C@H](C)[C@@H](CN(C)Cc2ccccn2)Oc2ncc(C#CC3(O)CCCC3)cc2C1=O,41*,19,2
C[C@H]1CN([C@@H](C)CO)C(=O)c2cc(C#CCN(C)C)cnc2O[C@@H]1CN(C)Cc1cccc(F)c1,3,x,x

# Screening results from PubChem.
